Reference: ChEMBL document CHEMBL1147798, “Novel bis(1H-indol-2-yl)methanones as potent inhibitors of FLT3 and platelet-derived growth factor receptor tyrosine kinase” (J Med Chem, 2006)
The source made the active and inactive calls. The calls are words filed in the database; no cut-off is given here.

Columns and labels:
[1] = target: Platelet-derived growth factor receptor (Mus musculus, UniProt P05622+P26618); test: Inhibition of endogenous PDGFR in Swiss3T3 fibroblasts
[2] = target: T1, Receptor-type tyrosine-protein kinase FLT3 (Homo sapiens, UniProt P36888); test: Inhibition of endogenous FLT3 in EOL1 cells; type: cell-based
T1 sequence (P36888 whole entry): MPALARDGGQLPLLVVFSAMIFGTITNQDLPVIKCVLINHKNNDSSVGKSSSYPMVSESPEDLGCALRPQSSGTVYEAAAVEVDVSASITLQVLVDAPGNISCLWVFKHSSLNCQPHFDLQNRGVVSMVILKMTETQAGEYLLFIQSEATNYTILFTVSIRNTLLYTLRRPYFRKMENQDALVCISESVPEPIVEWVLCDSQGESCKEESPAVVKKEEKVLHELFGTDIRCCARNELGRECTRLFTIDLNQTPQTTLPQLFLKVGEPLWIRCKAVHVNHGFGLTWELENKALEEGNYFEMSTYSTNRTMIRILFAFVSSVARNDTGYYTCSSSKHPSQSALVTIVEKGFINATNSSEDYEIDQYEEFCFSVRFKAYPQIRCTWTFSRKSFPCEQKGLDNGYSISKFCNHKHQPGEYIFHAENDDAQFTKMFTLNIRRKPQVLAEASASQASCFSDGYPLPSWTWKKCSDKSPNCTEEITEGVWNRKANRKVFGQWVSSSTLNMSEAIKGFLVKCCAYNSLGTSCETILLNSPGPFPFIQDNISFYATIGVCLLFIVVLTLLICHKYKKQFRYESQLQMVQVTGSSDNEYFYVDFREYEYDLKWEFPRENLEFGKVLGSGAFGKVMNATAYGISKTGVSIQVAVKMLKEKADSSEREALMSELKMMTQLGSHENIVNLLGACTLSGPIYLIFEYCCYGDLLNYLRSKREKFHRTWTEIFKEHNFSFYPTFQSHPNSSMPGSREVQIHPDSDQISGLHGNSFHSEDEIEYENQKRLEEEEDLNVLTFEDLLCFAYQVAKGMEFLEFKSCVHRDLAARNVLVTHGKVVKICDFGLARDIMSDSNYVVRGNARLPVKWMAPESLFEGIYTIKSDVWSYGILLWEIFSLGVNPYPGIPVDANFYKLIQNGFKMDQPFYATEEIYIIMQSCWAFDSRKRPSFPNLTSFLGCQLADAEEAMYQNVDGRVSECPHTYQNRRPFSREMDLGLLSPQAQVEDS

[3] = target: Platelet-derived growth factor receptor beta (Homo sapiens, UniProt P09619); test: Inhibition of human PDGFR beta
Chain of Platelet-derived growth factor receptor beta (P09619 whole entry, the tested form may be a part): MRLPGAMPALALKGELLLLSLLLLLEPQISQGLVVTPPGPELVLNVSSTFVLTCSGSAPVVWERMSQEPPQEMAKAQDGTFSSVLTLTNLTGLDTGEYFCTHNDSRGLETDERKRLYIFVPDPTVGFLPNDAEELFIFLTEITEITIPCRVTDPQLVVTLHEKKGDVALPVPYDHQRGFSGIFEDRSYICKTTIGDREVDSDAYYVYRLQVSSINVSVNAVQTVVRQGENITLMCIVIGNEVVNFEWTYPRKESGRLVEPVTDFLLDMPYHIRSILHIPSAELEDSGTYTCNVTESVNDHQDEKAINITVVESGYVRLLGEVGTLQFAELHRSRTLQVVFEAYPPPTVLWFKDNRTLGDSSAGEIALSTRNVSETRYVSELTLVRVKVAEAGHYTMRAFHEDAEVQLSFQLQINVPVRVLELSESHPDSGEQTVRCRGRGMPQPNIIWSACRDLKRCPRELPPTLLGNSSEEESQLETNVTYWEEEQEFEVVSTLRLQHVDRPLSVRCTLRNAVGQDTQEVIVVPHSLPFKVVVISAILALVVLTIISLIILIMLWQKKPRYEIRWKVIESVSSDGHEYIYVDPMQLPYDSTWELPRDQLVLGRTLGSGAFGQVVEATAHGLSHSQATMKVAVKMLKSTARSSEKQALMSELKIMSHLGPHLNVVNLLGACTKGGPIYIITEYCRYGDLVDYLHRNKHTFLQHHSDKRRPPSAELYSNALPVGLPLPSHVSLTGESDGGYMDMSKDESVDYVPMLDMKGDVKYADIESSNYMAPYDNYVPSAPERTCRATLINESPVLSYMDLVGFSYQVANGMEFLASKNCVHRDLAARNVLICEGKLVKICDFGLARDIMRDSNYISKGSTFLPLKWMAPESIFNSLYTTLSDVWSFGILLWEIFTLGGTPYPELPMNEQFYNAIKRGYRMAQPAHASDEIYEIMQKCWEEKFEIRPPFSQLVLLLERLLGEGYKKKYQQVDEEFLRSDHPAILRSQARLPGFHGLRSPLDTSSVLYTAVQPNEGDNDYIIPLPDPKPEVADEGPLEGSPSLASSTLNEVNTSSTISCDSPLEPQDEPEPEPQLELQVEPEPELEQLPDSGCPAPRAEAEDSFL

Bcr/Abl fusion protein = Bcr/Abl fusion protein (Homo sapiens, UniProt P00519); test: Inhibition of oncogenic Bcr-Abl kinase in K562 cells; type: cell-based
Chain of Bcr/Abl fusion protein (P00519 whole entry, the tested form may be a part): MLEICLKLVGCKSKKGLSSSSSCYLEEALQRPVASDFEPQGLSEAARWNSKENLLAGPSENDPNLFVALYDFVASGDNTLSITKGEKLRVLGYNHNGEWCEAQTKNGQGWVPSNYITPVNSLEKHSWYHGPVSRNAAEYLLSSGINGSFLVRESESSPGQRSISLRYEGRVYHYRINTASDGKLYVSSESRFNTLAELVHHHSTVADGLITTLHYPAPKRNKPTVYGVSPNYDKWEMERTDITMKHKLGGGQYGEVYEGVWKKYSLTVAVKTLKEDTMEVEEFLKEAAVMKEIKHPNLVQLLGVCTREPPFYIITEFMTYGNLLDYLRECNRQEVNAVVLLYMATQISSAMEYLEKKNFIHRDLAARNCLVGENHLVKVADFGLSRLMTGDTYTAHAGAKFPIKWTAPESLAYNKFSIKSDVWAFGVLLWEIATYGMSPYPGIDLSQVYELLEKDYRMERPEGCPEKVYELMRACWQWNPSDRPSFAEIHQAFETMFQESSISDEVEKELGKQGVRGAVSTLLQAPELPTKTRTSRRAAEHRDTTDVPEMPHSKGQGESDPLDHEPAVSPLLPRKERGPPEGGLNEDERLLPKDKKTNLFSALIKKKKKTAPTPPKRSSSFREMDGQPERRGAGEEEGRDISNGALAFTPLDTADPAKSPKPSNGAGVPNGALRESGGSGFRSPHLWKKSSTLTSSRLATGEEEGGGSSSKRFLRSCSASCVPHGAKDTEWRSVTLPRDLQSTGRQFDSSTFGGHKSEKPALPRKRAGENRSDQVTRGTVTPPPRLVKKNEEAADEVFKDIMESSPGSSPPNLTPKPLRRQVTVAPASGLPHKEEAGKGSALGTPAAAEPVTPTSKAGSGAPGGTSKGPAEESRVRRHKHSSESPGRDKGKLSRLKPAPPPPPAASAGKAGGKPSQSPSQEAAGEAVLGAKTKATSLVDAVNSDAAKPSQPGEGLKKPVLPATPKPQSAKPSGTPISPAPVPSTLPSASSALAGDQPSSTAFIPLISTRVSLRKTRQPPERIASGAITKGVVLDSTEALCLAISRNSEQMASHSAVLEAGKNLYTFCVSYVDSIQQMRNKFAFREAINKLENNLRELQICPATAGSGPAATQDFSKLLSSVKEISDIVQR
Chain of Bcr/Abl fusion protein (P11274 whole entry, further chain, the tested form may be a part): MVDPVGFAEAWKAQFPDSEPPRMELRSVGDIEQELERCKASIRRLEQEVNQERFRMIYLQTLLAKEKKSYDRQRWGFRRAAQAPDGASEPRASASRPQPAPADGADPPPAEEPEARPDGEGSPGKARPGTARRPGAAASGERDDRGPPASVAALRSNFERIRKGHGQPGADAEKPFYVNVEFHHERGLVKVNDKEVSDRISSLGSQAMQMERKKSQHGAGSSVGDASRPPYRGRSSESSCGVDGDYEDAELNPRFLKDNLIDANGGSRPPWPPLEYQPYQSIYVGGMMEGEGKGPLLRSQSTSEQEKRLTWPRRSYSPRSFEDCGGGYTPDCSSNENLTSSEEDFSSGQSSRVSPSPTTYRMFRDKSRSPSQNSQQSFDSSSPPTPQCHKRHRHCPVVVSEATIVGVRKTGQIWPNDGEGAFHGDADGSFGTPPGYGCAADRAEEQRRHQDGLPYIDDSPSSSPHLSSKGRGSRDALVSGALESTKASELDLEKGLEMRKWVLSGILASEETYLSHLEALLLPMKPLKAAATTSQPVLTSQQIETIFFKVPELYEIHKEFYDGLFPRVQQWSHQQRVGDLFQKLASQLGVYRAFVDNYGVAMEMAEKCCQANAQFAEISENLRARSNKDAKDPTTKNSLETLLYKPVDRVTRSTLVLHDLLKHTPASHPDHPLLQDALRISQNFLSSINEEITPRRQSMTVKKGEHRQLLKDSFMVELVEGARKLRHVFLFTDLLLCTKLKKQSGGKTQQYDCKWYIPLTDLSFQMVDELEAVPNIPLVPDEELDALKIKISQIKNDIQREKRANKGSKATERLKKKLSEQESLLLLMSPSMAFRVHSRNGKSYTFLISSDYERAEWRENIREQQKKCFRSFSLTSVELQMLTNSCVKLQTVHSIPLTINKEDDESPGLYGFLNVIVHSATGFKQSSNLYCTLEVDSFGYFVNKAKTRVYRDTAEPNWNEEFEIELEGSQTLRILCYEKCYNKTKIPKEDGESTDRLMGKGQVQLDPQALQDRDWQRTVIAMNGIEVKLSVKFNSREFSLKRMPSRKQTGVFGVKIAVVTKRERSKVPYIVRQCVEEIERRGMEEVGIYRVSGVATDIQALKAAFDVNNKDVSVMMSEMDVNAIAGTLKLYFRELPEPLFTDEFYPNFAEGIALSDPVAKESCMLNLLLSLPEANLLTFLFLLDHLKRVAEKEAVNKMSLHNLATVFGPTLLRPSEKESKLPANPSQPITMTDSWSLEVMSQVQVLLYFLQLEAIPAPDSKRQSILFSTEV
Procedure, shortened: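 K562 cells, 2 × 10⁶ in 1 mL serum-free RPMI1640, inhibitor or 1% DMSO at 37 °C for 2 h; lysates immunoblotted with anti-pAbl and anti-Abl to gauge Bcr-Abl autophosphorylation.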

[4] = target: Tyrosine-protein kinase ABL1 (Homo sapiens, UniProt P00519); test: Inhibition of recombinant Abl
Chain of Tyrosine-protein kinase ABL1 (P00519 whole entry, the tested form may be a part): as the sequence (P00519 whole entry, the tested form may be a part) above
Procedure, shortened: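 0.5 µg GST-c-Abl catalytic domain preincubated 10 min on ice with inhibitor (DMSO stock) in 50 mM Tris-HCl pH 7.5, 10 mM MgCl₂, 10 µM orthovanadate, 1 mM DTT; [³²Pγ]ATP, final ATP 111 nM, 30 °C 30 min; SDS-PAGE; autophosphorylation radioactivity normalized to Coomassie-stained protein.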

[5] = target: T1, Receptor-type tyrosine-protein kinase FLT3; test: Inhibition of human FLT3
[6] = target: Mast/stem cell growth factor receptor Kit (Homo sapiens) (UniProt P10721); test: Inhibition of DNA synthesis in IL3 dependent FDC-P1 cells expressing KIT D814V mutant; type: functional, cell-based
Chain of Mast/stem cell growth factor receptor Kit (Homo sapiens) (P10721 whole entry): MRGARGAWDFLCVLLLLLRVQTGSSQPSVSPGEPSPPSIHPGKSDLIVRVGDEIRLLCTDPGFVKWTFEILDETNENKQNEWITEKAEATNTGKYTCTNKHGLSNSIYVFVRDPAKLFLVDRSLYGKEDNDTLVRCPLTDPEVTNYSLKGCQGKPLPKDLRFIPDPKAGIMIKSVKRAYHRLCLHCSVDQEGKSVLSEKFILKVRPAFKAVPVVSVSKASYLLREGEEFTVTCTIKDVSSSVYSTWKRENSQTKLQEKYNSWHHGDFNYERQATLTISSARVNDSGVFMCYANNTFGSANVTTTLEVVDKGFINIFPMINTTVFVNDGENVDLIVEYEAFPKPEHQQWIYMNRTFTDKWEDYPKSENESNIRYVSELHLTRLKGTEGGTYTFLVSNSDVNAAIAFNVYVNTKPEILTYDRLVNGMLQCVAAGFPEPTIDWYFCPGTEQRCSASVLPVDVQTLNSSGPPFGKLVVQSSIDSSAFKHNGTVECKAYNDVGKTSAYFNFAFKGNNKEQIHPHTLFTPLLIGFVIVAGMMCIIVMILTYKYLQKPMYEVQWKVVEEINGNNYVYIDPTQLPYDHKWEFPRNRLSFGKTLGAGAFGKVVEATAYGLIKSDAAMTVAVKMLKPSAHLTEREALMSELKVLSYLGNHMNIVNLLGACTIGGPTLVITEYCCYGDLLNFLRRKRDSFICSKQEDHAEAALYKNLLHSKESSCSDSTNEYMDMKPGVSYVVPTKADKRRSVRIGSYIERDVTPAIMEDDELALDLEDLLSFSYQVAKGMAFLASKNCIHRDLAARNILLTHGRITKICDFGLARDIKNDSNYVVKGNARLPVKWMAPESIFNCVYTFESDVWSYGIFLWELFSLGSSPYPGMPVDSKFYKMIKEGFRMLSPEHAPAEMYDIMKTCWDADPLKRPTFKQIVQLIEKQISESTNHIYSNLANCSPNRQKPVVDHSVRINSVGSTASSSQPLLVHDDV
Procedure, shortened: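 Parental FDC-P1 cells or FDC-P1 lines expressing KIT variants treated 42 h with compound, with or without IL-3 or stem cell factor; DNA synthesis measured as [³H]thymidine incorporation.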

Structure (SMILES) | IC50 [1] | other results
COc1cccc2cc(C(=O)c3cc4cc(O)ccc4[nH]3)[nH]c12 | 2900 nM | 
O=C(c1cc2ccccc2[nH]1)c1cc2cc(F)ccc2[nH]1 | 760 nM | 
COc1ccc2[nH]c(C(=O)c3cc4ccc(F)cc4[nH]3)cc2c1 | 840 nM | 
O=C(c1cc2cc(O)ccc2[nH]1)c1cc2ccc(F)cc2[nH]1 | 590 nM | 
O=C(c1cc2cc(O)ccc2[nH]1)c1cc2cccc(F)c2[nH]1 | 4800 nM | IC50 [2]: > 30000 nM
COc1ccc2[nH]c(C(=O)c3cc4ccc(Cl)cc4[nH]3)cc2c1 | 200 nM | IC50 [3]: 55 nM
COc1ccc2cc(C(=O)c3cc4cc(OCCN5CCCCC5)ccc4[nH]3)[nH]c2c1 | 1000 nM | 
O=C(c1cc2cc(O)ccc2[nH]1)c1cc2c(Br)cccc2[nH]1 | 6100 nM | 
CCc1cccc2cc(C(=O)c3cc4cc(O)ccc4[nH]3)[nH]c12 | 4400 nM | 
COc1ccc2cc(C(=O)c3cc4cc(O)ccc4[nH]3)[nH]c2c1 | 650 nM | 
COc1ccc2cc(C(=O)c3cc4cc(OCc5ccccc5)ccc4[nH]3)[nH]c2c1 | > 30000 nM | 
O=C(c1cc2cc(F)ccc2[nH]1)c1cc2cc(OCc3ccccc3)ccc2[nH]1 | 5800 nM | IC50 [2]: > 30000 nM
O=C(c1cc2cc(O)ccc2[nH]1)c1cc2cc(O)ccc2[nH]1 | 300 nM | IC50 (Bcr/Abl fusion protein): 4200 nM; IC50 [3]: 171 nM; IC50 [4]: 1300 nM; IC50 [2]: 40 nM; IC50 [5]: 33 nM
Cc1cccc2[nH]c(C(=O)c3cc4cc(F)ccc4[nH]3)cc12 | 1200 nM | 
COc1ccc2[nH]c(Cc3cc4ccccc4[nH]3)cc2c1 | > 30000 nM | IC50 [2]: > 30000 nM
O=C(c1cc2cc(O)ccc2[nH]1)c1cc2cc(F)ccc2[nH]1 | 730 nM | 
Cc1ccc2cc(C(=O)c3cc4cc(O)ccc4[nH]3)[nH]c2c1 | 580 nM | 
O=C(c1cc2ccccc2[nH]1)c1cc2ccccc2[nH]1 | 1000 nM | 
COc1ccc2[nH]c(C(=O)c3cc4cccc(Cl)c4[nH]3)cc2c1 | > 30000 nM | IC50 [2]: > 30000 nM
Cc1cccc2[nH]c(C(=O)c3cc4cc(OCCN5CCCCC5)ccc4[nH]3)cc12 | 10000 nM | IC50 [3]: 1200 nM

Structure (SMILES) | IC50 [1] | other results
COc1ccc2cc(C(=O)c3cc4cc(OCCN(C)C)ccc4[nH]3)[nH]c2c1 | 2800 nM | 
COc1cccc2[nH]c(C(=O)c3cc4cc(O)ccc4[nH]3)cc12 | 960 nM | 
COc1ccc2[nH]c(C(=O)c3cc4c(C)cccc4[nH]3)cc2c1 | 4030 nM | 
Cc1cc2ncc(-c3ccccc3)nc2cc1C [AG1295] | 5400 nM | IC50 [2]: 1100 nM
COc1ccc2[nH]c(C(=O)c3cc4ccc(C)cc4[nH]3)cc2c1 | 510 nM | 
COc1ccc2[nH]c(C(=O)c3cc4cc(C)ccc4[nH]3)cc2c1 | > 30000 nM | 
COc1ccc2[nH]c(C(=O)c3cc4cc(F)ccc4[nH]3)cc2c1 | 400 nM | 
Cc1cccc2[nH]c(C(=O)c3cc4cc(O)ccc4[nH]3)cc12 | 960 nM | IC50 [3]: 458 nM; Activity [6]: inactive
COc1ccc2[nH]c(C(=O)c3cc4c(Cl)cccc4[nH]3)cc2c1 | > 30000 nM | 
O=C(c1cc2ccccc2[nH]1)c1cc2cc(Oc3ccccc3)ccc2[nH]1 | 10000 nM | 
O=C(c1cc2cc(F)ccc2[nH]1)c1cc2cc(OCCN3CCCCC3)ccc2[nH]1 | 500 nM | 
COc1cccc2[nH]c(C(=O)c3cc4ccccc4[nH]3)cc12 | 1500 nM | 
Cc1ccc2[nH]c(C(=O)c3cc4cc(O)ccc4[nH]3)cc2c1 | 3500 nM | 
O=C(c1cc2ccccc2[nH]1)c1cc2cc(O)ccc2[nH]1 | 200 nM | IC50 [2]: 570 nM
COc1ccc2[nH]c(C(=O)c3cc4cc(Cl)ccc4[nH]3)cc2c1 | 2500 nM | 
COc1ccc2[nH]c(C(=O)c3cc4cc(Br)ccc4[nH]3)cc2c1 | 8500 nM | 
COc1ccc2[nH]c(C(=O)c3cc4c(F)cccc4[nH]3)cc2c1 | 8100 nM | 
O=C(c1cc2cc(O)ccc2[nH]1)c1cc2c(Cl)cccc2[nH]1 | 500 nM | 
COc1ccc2[nH]c(Cc3cc4cc(F)ccc4[nH]3)cc2c1 | > 30000 nM | IC50 [2]: > 30000 nM
O=C(c1cc2cc(O)ccc2[nH]1)c1cc2c(F)cccc2[nH]1 | 620 nM | 
